Active and inactive are the calls of the source.
Assays:
Poliovirus 1 [1] = test: Antiviral activity against Human poliovirus type 1 infected in mouse assessed as viral titer in spleen at 10 mg/kg, ip administered 1 hr post infection once daily for 5 days measured after 10 days by plaque assay; format: functional, organism-based; design: dose 10 mg/kg
HeLa [2] = test: Cytotoxicity against human HeLa cells 10 uM after 24 hrs by MTS assay; format: cell-based
Method in brief: (§1)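 HeLa cells at ~80% confluence, uninfected, exposed to 1–100 μM PPMO or water (mock) in serum-free DMEM-F-12 (1:1) for 24 h. MTS reagent was added for 4 h and absorbance read at 492 nm. Viability was expressed as percent of water-treated cells (set to 100%), averaged over 12 wells.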

Poliovirus 1 [3] = test: Antiviral activity against Human poliovirus type 1 infected in mouse assessed as protection from virus-induced paralytic symptom at 10 mg/kg, ip administered 1 hr post infection once daily for 5 days measured after 10 days by plaque assay; format: functional, organism-based; design: dose 10 mg/kg
Method in brief: (§2)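 Poliovirus receptor transgenic (cPVR) mice, about 10 weeks old, were infected i.p. with 3 × 10^8 PFU wt PV1. They received 200 μg (~10 mg/kg) PPMO in 500 μl sterile PBS i.p., or PBS alone, at 1 h p.i. and then every 24 h ([…]; 6 mice per group). Mice were monitored daily for paralysis and death, and euthanized at near-total paralysis.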

Poliovirus 1 [4] = test: Antiviral activity against Human poliovirus type 1 infected in mouse assessed as viral titer in spleen at 10 mg/kg, ip administered 1 hr post infection once daily for 5 days measured after 7 days by plaque assay; format: functional, organism-based; design: dose 10 mg/kg
Poliovirus 1 [5] = test: Antiviral activity against Human poliovirus type 1 infected in mouse assessed as viral titer in brain 10 mg/kg, ip administered 1 hr post infection once daily for 5 days measured after 8 days by plaque assay; format: functional, organism-based; design: dose 10 mg/kg
Poliovirus 1 [6] = test: Antiviral activity against Human poliovirus type 1 infected in mouse assessed as viral titer in large intestine at 10 mg/kg, ip administered 1 hr post infection once daily for 5 days measured after 10 days by plaque assay; format: functional, organism-based; design: dose 10 mg/kg
Poliovirus 1 [7] = test: Antiviral activity against Human poliovirus type 1 infected in mouse assessed as viral titer in brain at 10 mg/kg, ip administered 1 hr post infection once daily for 5 days measured after 7 days by plaque assay; format: functional, organism-based; design: dose 10 mg/kg
Vero = test: Cytotoxicity against African green monkey Vero cells at 10 uM after 24 hrs by MTS assay; format: cell-based; conditions: chlorocebus sabaeus
Poliovirus 1 [8] = test: Antiviral activity against Human poliovirus type 1 infected in mouse assessed as viral titer in spinal cord at 10 mg/kg, ip administered 1 hr post infection once daily for 5 days measured after 7 days by plaque assay; format: functional, organism-based; design: dose 10 mg/kg
HeLa [9] = test: Cytotoxicity against human HeLa cells at 10 uM by MTS assay; format: cell-based; method in brief: as §1
Poliovirus 1 [10] = test: Antiviral activity against Human poliovirus type 1 infected in mouse assessed as protection from virus-induced death at 10 mg/kg, ip administered 1 hr post infection once daily for 5 days measured after 8 days by plaque assay; format: functional, organism-based; design: dose 10 mg/kg; method in brief: as §2
Poliovirus 1 [11] = test: Antiviral activity against Human poliovirus type 1 infected in mouse assessed as viral titer in spinal cord at 10 mg/kg, ip administered 1 hr post infection once daily for 5 days measured after 10 days by plaque assay; format: functional, organism-based; design: dose 10 mg/kg
Poliovirus 1 [12] = test: Antiviral activity against Human poliovirus type 1 infected in mouse assessed as protection from virus-induced paralytic symptom at 10 mg/kg, ip administered 1 hr post infection once daily for 5 days measured after 7 days by plaque assay; format: functional, organism-based; design: dose 10 mg/kg; method in brief: as §2
Poliovirus 1 [13] = test: Antiviral activity against Human poliovirus type 1 infected in mouse assessed as viral titer in muscle at 10 mg/kg, ip administered 1 hr post infection once daily for 5 days measured after 7 days by plaque assay; format: functional, organism-based; design: dose 10 mg/kg; conditions: Muscle tissue
HeLa [14] = test: Cytotoxicity against human HeLa cell after 21 hrs by MTS assay; format: functional, cell-based
Method in brief: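 Uninfected HeLa cells were exposed to a range of PPMO concentrations for 21 h, then read by MTS assay (4 h, absorbance 492 nm) against water-mock cells set to 100%. CC50 was taken from the concentration–viability curve, and triplicate samples were averaged.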

Poliovirus 1 [15] = test: Antiviral activity against Human poliovirus type 1 infected in mouse assessed as viral titer in large intestine at 10 mg/kg, ip administered 1 hr post infection once daily for 5 days measured after 7 days by plaque assay; format: functional, organism-based; design: dose 10 mg/kg
Poliovirus 1 [16] = test: Antiviral activity against Human poliovirus type 1 infected in mouse assessed as protection from virus-induced death at 10 mg/kg, ip administered 1 hr post infection once daily for 5 days measured after 7 days by plaque assay; format: functional, organism-based; design: dose 10 mg/kg; method in brief: as §2
SK-N-MC = test: Cytotoxicity against human SK-N-MC cell at 10 uM after 24 hrs by MTS assay; format: cell-based
Poliovirus 1 [17] = test: Antiviral activity against Human poliovirus type 1 infected in Human HeLa cell assessed as inhibition of translation at 10 uM by luciferase reporter gene assay; format: functional, organism-based
Method in brief: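 HeLa cells were pretreated 4 h with 10 μM PPMO, then electroporated with 20 μg noncapped PV1-Luc replicon RNA (IRES-driven). They were kept in medium with 10 μM PPMO, with or without 2 mM guanidine HCl, at 37°C in 5% CO2. Luciferase in cell lysates was read at 1-h intervals after transfection. Two experiments were averaged.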

Poliovirus 1 [18] = test: Antiviral activity against Human poliovirus type 1 infected in mouse assessed as viral titer in spinal cord at 10 mg/kg, ip administered 1 hr post infection once daily for 5 days measured after 8 days by plaque assay; format: functional, organism-based; design: dose 10 mg/kg
Poliovirus 1 [19] = test: Antiviral activity against Human poliovirus type 1 infected in mouse assessed as protection from virus-induced paralytic symptom at 10 mg/kg, ip administered 1 hr post infection once daily for 5 days measured after 8 days by plaque assay; format: functional, organism-based; design: dose 10 mg/kg; method in brief: as §2
Poliovirus 1 [20] = test: Antiviral activity against Human poliovirus type 1 infected in mouse assessed as viral titer in muscle at 10 mg/kg, ip administered 1 hr post infection once daily for 5 days measured after 10 days by plaque assay; format: functional, organism-based; design: dose 10 mg/kg; conditions: Muscle tissue
Poliovirus 1 [21] = test: Antiviral activity against Human poliovirus type 1 infected in mouse assessed as viral titer in spleen at 10 mg/kg, ip administered 1 hr post infection once daily for 5 days measured after 8 days by plaque assay; format: functional, organism-based; design: dose 10 mg/kg
Poliovirus 1 [22] = test: Antiviral activity against Human poliovirus type 1 infected in mouse assessed as viral titer in brain at 10 mg/kg, ip administered 1 hr post infection once daily for 5 days measured after 10 days by plaque assay; format: functional, organism-based; design: dose 10 mg/kg
Poliovirus 1 [23] = test: Antiviral activity against Human poliovirus type 1 infected in mouse assessed as viral titer in large intestine at 10 mg/kg, ip administered 1 hr post infection once daily for 5 days measured after 8 days by plaque assay; format: functional, organism-based; design: dose 10 mg/kg
Poliovirus 1 [24] = test: Antiviral activity against Human poliovirus type 1 infected in mouse assessed as viral titer in muscle at 10 mg/kg, ip administered 1 hr post infection once daily for 5 days measured after 8 days by plaque assay; format: functional, organism-based; design: dose 10 mg/kg; conditions: Muscle tissue
Poliovirus 1 [25] = test: Antiviral activity against Human poliovirus type 1 infected in mouse assessed as protection from virus-induced death at 10 mg/kg, ip administered 1 hr post infection once daily for 5 days measured after 10 days by plaque assay; format: functional, organism-based; design: dose 10 mg/kg; method in brief: as §2
Poliovirus 1 [26] = test: Antiviral activity against Human poliovirus type 1 infected in mouse assessed as viral titer in small intestine at 10 mg/kg, ip administered 1 hr post infection once daily for 5 days measured after 8 days by plaque assay; format: functional, organism-based; design: dose 10 mg/kg
Poliovirus 1 [27] = test: Antiviral activity against Human poliovirus type 1 infected in Human HeLa cell assessed as inhibition of translation at 10 ug/ml by luciferase reporter gene assay; format: functional, organism-based
Method in brief: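 In-cell translation control: HeLa cells electroporated with 20 μg PV1-Luc replicon RNA were placed in medium with 10 μg/ml puromycin at 37°C in 5% CO2. Luciferase in lysates was read by luminometer at hourly time points after transfection. Two experiments were averaged.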

Poliovirus 1 [28] = test: Antiviral activity against Human poliovirus type 1 infected in mouse assessed as viral titer in small intestine at 10 mg/kg, ip administered 1 hr post infection once daily for 5 days measured after 10 days by plaque assay; format: functional, organism-based; design: dose 10 mg/kg
Poliovirus 1 [29] = test: Antiviral activity against Human poliovirus type 1 infected in mouse assessed as viral titer in small intestine at 10 mg/kg, ip administered 1 hr post infection once daily for 5 days measured after 7 days by plaque assay; format: functional, organism-based; design: dose 10 mg/kg
Poliovirus 1 [30] = test: Antiviral activity against Human poliovirus type 1 infected in Human HeLa cell after 21 hrs post infection by plaque assay; format: functional, organism-based; conditions: Enterovirus C
Method in brief: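 HeLa cells infected with cDNA-derived PV1 (MOI 0.1), then treated after infection with 2 to 100 μM PPMO. Supernatant virus was titrated by plaque assay on HeLa monolayers 21 h later: 1% agar overlay, 36 h at 37°C, formaldehyde fixation, crystal violet staining and plaque count. IC50 was taken from triplicate samples.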

Cc1cn([C@H]2CN(P(=O)(OC[C@@H]3CN(P(=O)(OC[C@@H]4CNC[C@H](n5cnc6c(=O)[nH]c(N)nc65)O4)N(C)C)C[C@H](n4cnc5c(N)ncnc54)O3)N(C)C)C[C@@H](COP(=O)(N(C)C)N3C[C@@H](COP(=O)(N(C)C)N4C[C@@H](COP(=O)(N(C)C)N5C[C@@H](COP(=O)(N(C)C)N6C[C@@H](COP(=O)(N(C)C)N7C[C@@H](COP(=O)(N(C)C)N8C[C@@H](COP(=O)(N(C)C)N9C[C@@H](COP(=O)(N(C)C)N%10C[C@@H](COP(=O)(N(C)C)N%11C[C@@H](COP(=O)(N(C)C)N%12C[C@@H](COP(=O)(N(C)C)N%13C[C@@H](COP(=O)(N(C)C)N%14C[C@@H](COP(=O)(N(C)C)N%15C[C@@H](COP(=O)(N(C)C)N%16C[C@@H](COP(=O)(N(C)C)N%17C[C@@H](COP(=O)(N(C)C)N%18C[C@@H](COP(=O)(N(C)C)N%19C[C@@H](COP(=O)(N(C)C)N%20C[C@@H](COP(=O)(N(C)C)N%21C[C@@H](COP(=O)(N(C)C)N%22CCN(C(=O)CCNC(=O)CCCCCNC(=O)[C@H](CCCNC(=N)N)NC(=O)CCCCCNC(=O)[C@H](CCCNC(=N)N)NC(=O)[C@H](CCCNC(=N)N)NC(=O)CCCCCNC(=O)[C@H](CCCNC(=N)N)NC(=O)[C@H](CCCNC(=N)N)NC(=O)CCCCCNC(=O)[C@H](CCCNC(=N)N)NC(=O)[C@H](CCCNC(=N)N)NC(=O)CCCCCNC(=O)[C@@H](N)CCCNC(=N)N)CC%22)O[C@@H](n%22cnc%23c(=O)[nH]c(N)nc%23%22)C%21)O[C@@H](n%21cnc%22c(N)ncnc%22%21)C%20)O[C@@H](n%20cnc%21c(N)ncnc%21%20)C%19)O[C@@H](n%19cnc%20c(N)ncnc%20%19)C%18)O[C@@H](n%18ccc(N)nc%18=O)C%17)O[C@@H](n%17cnc%18c(N)ncnc%18%17)C%16)O[C@@H](n%16ccc(N)nc%16=O)C%15)O[C@@H](n%15cnc%16c(=O)[nH]c(N)nc%16%15)C%14)O[C@@H](n%14cnc%15c(=O)[nH]c(N)nc%15%14)C%13)O[C@@H](n%13cnc%14c(N)ncnc%14%13)C%12)O[C@@H](n%12ccc(N)nc%12=O)C%11)O[C@@H](n%11cnc%12c(N)ncnc%12%11)C%10)O[C@@H](n%10ccc(N)nc%10=O)C9)O[C@@H](n9ccc(N)nc9=O)C8)O[C@@H](n8ccc(N)nc8=O)C7)O[C@@H](n7cnc8c(N)ncnc87)C6)O[C@@H](n6cnc7c(N)ncnc76)C5)O[C@@H](n5cnc6c(N)ncnc65)C4)O[C@@H](n4cnc5c(=O)[nH]c(N)nc54)C3)O2)c(=O)[nH]c1=O (some centres not stated)
Toxic: Activity (HeLa [2])
active: Activity (Poliovirus 1 [3]) | Activity (Poliovirus 1 [5]) | Activity (Poliovirus 1 [7]) | Activity (Poliovirus 1 [8]) | Activity (Poliovirus 1 [10]) | Activity (Poliovirus 1 [11]) | Activity (Poliovirus 1 [12]) | Activity (Poliovirus 1 [16]) | Activity (Poliovirus 1 [17]) | Activity (Poliovirus 1 [18]) | Activity (Poliovirus 1 [19]) | Activity (Poliovirus 1 [22]) | Activity (Poliovirus 1 [25]) | Activity (Poliovirus 1 [26]) | Activity (Poliovirus 1 [28]) | Activity (Poliovirus 1 [29])
inactive: Activity (Poliovirus 1 [1]) | Activity (Poliovirus 1 [4]) | Activity (Poliovirus 1 [6]) | Activity (Poliovirus 1 [13]) | Activity (Poliovirus 1 [15]) | Activity (Poliovirus 1 [20]) | Activity (Poliovirus 1 [21]) | Activity (Poliovirus 1 [23]) | Activity (Poliovirus 1 [24]) | Activity (Poliovirus 1 [27])
52 µM: CC50 (HeLa [14])
Non-toxic: Activity (Vero) | Activity (HeLa [9]) | Activity (SK-N-MC)
2 µM: IC50 (Poliovirus 1 [30])

Source: ChEMBL document CHEMBL1629545, “A morpholino oligomer targeting highly conserved internal ribosome entry site sequence is able to inhibit multiple species of picornavirus” (Antimicrob Agents Chemother, 2008)
